Data as given in ChEMBL document CHEMBL5724801, “EUbOPEN Chemogenomics Library - Multiplex” (2024).
Several values for one entry are separate records, joined by “and”; a condition that tells them apart may be missing. Equal entries are not always repeated.

Legend:
Fibroblast = assay: Multiplex assay against human fibroblast; assay type: toxicity, cell-based
Summary of the method: (§1)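 Live cells were stained at seeding with Hoechst33342, BioTracker Green Microtubule Cytoskeleton Dye, MitoTracker Red and Annexin V Alexa Fluor 680. Following compound addition, they were imaged on a CQ1 microscope at 37°C and 5% CO2 and gated by CellPathfinder machine learning into Hoechst high-intensity objects or normal cells, with normal cells split into healthy, pyknosed or fragmented nuclei and pyknosed cells into mitotic or apoptotic. Tubulin, mitochondrial-mass and membrane-permeability phenotypes are per cents of healthy-nucleus cells.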

HEK-293T = assay: Multiplex assay against HEK293T; assay type: toxicity, cell-based; conditions: human; summary of the method: as §1
[1] = 12 h, 1 µM, compound concentration 1 uM
[2] = 12 h, 10 µM, compound concentration 10 uM
[3] = 24 h, 1 µM, compound concentration 1 uM
[4] = 24 h, 10 µM, compound concentration 10 uM
[5] = 48 h, 1 µM, compound concentration 1 uM
[6] = 48 h, 10 µM, compound concentration 10 uM

Structure (SMILES): CCC(=O)OCC(=O)[C@@]1(OC(=O)CC)[C@@H](C)C[C@H]2[C@@H]3CCC4=CC(=O)C=C[C@]4(C)[C@@]3(Cl)[C@@H](O)C[C@@]21C [BECLOMETHASONE DIPROPIONATE]
- Population Apoptotic (%) (Fibroblast; [1]): 38% and 42%
- Population Fragmented Nuclei (%) (Fibroblast; [1]): 13% and 30%
- Population Healthy Nuclei (%) (Fibroblast; [1]): 73% and 40%
- Population Hoechst High Intensity Objects (%) (Fibroblast; [1]): 3%
- Population Membrane Permeable-Phenotype (%) (Fibroblast; [1]): 1% and 5%
- Population Mitochondria Different-Phenotype (%) (Fibroblast; [1]): 2% and 10%
- Population Mitotic Cells (%) (Fibroblast; [1]): 61% and 57%
- Population Normal (%) (Fibroblast; [1]): 96%
- Population Pyknosed Nuclei (%) (Fibroblast; [1]): 13% and 30%
- Population Tubulin-Different-Phenotype (%) (Fibroblast; [1]): 47% and 63%
- Total Cell Count (Fibroblast; [1]): 135 and 155
- Population Apoptotic (%) (Fibroblast; [2]): 40%
- Population Healthy Nuclei (%) (Fibroblast; [2]): 69% and 42%
- Population Hoechst High Intensity Objects (%) (Fibroblast; [2]): 8% and 5%
- Population Mitochondria Different-Phenotype (%) (Fibroblast; [2]): 17% and 20%
- Population Mitotic Cells (%) (Fibroblast; [2]): 60% and 59%
- Population Normal (%) (Fibroblast; [2]): 91% and 94%
- Population Pyknosed Nuclei (%) (Fibroblast; [2]): 20% and 24%
- Population Tubulin-Different-Phenotype (%) (Fibroblast; [2]): 87% and 94%
- Total Cell Count (Fibroblast; [2]): 157 and 96
- Population Apoptotic (%) (Fibroblast; [3]): 50% and 47%
- Population Fragmented Nuclei (%) (Fibroblast; [3]): 16% and 30%
- Population Healthy Nuclei (%) (Fibroblast; [3]): 65% and 45%
- Population Hoechst High Intensity Objects (%) (Fibroblast; [3]): 1% and 6%
- Population Membrane Permeable-Phenotype (%) (Fibroblast; [3]): 3% and 7%
- Population Mitochondria Different-Phenotype (%) (Fibroblast; [3]): 2% and 7%
- Population Mitotic Cells (%) (Fibroblast; [3]): 50% and 52%
- Population Normal (%) (Fibroblast; [3]): 98% and 93%
- Population Pyknosed Nuclei (%) (Fibroblast; [3]): 18% and 24%
- Population Tubulin-Different-Phenotype (%) (Fibroblast; [3]): 34% and 60%
- Total Cell Count (Fibroblast; [3]): 134 and 150
- Population Apoptotic (%) (Fibroblast; [4]): 40% and 19%
- Population Fragmented Nuclei (%) (Fibroblast; [4]): 13% and 38%
- Population Healthy Nuclei (%) (Fibroblast; [4]): 66% and 40%
- Population Hoechst High Intensity Objects (%) (Fibroblast; [4]): 6%
- Population Mitochondria Different-Phenotype (%) (Fibroblast; [4]): 30% and 12%
- Population Mitotic Cells (%) (Fibroblast; [4]): 59% and 80%
- Population Normal (%) (Fibroblast; [4]): 93%
- Population Pyknosed Nuclei (%) (Fibroblast; [4]): 19% and 21%
- Population Tubulin-Different-Phenotype (%) (Fibroblast; [4]): 86% and 79%
- Total Cell Count (Fibroblast; [4]): 148 and 104
- Population Apoptotic (%) (Fibroblast; [5]): 28% and 52%
- Population Fragmented Nuclei (%) (Fibroblast; [5]): 13% and 31%
- Population Healthy Nuclei (%) (Fibroblast; [5]): 56% and 41%
- Population Hoechst High Intensity Objects (%) (Fibroblast; [5]): 3% and 7%
- Population Membrane Permeable-Phenotype (%) (Fibroblast; [5]): 1% and 5%
- Population Mitochondria Different-Phenotype (%) (Fibroblast; [5]): 15% and 9%
- Population Mitotic Cells (%) (Fibroblast; [5]): 71% and 47%
- Population Normal (%) (Fibroblast; [5]): 96% and 92%
- Population Pyknosed Nuclei (%) (Fibroblast; [5]): 30% and 27%
- Population Tubulin-Different-Phenotype (%) (Fibroblast; [5]): 61% and 54%
- Total Cell Count (Fibroblast; [5]): 132 and 143
- Population Apoptotic (%) (Fibroblast; [6]): 67% and 37%
- Population Fragmented Nuclei (%) (Fibroblast; [6]): 21% and 33%
- Population Healthy Nuclei (%) (Fibroblast; [6]): 54% and 33%
- Population Hoechst High Intensity Objects (%) (Fibroblast; [6]): 6% and 3%
- Population Membrane Permeable-Phenotype (%) (Fibroblast; [6]): 0% and 18%
- Population Mitotic Cells (%) (Fibroblast; [6]): 32% and 62%
- Population Normal (%) (Fibroblast; [6]): 93% and 96%
- Population Pyknosed Nuclei (%) (Fibroblast; [6]): 24% and 33%
- Population Tubulin-Different-Phenotype (%) (Fibroblast; [6]): 76% and 84%
- Total Cell Count (Fibroblast; [6]): 162 and 99
- Population Apoptotic (%) (HEK-293T; [1]): 43% and 47%
- Population Fragmented Nuclei (%) (HEK-293T; [1]): 8% and 5%
- Population Healthy Nuclei (%) (HEK-293T; [1]): 75% and 74%
- Population Hoechst High Intensity Objects (%) (HEK-293T; [1]): 7% and 4%
- Population Membrane Permeable-Phenotype (%) (HEK-293T; [1]): 0%
- Population Mitochondria Different-Phenotype (%) (HEK-293T; [1]): 60% and 75%
- Population Mitotic Cells (%) (HEK-293T; [1]): 56% and 52%
- Population Normal (%) (HEK-293T; [1]): 92% and 95%
- Population Pyknosed Nuclei (%) (HEK-293T; [1]): 15% and 19%
- Population Tubulin-Different-Phenotype (%) (HEK-293T; [1]): 48% and 42%
- Total Cell Count (HEK-293T; [1]): 388 and 356
- Population Apoptotic (%) (HEK-293T; [2]): 60% and 68%
- Population Fragmented Nuclei (%) (HEK-293T; [2]): 8% and 6%
- Population Healthy Nuclei (%) (HEK-293T; [2]): 66%
- Population Hoechst High Intensity Objects (%) (HEK-293T; [2]): 14% and 16%
- Population Membrane Permeable-Phenotype (%) (HEK-293T; [2]): 0%
- Population Mitochondria Different-Phenotype (%) (HEK-293T; [2]): 87% and 93%
- Population Mitotic Cells (%) (HEK-293T; [2]): 39% and 31%
- Population Normal (%) (HEK-293T; [2]): 85% and 83%
- Population Pyknosed Nuclei (%) (HEK-293T; [2]): 25% and 27%
- Population Tubulin-Different-Phenotype (%) (HEK-293T; [2]): 65% and 35%
- Total Cell Count (HEK-293T; [2]): 236 and 252
- Population Apoptotic (%) (HEK-293T; [3]): 32% and 43%
- Population Fragmented Nuclei (%) (HEK-293T; [3]): 7%
- Population Healthy Nuclei (%) (HEK-293T; [3]): 81%
- Population Hoechst High Intensity Objects (%) (HEK-293T; [3]): 4% and 5%
- Population Membrane Permeable-Phenotype (%) (HEK-293T; [3]): 0%
- Population Mitochondria Different-Phenotype (%) (HEK-293T; [3]): 40% and 52%
- Population Mitotic Cells (%) (HEK-293T; [3]): 67% and 56%
- Population Normal (%) (HEK-293T; [3]): 95% and 94%
- Population Pyknosed Nuclei (%) (HEK-293T; [3]): 11%
- Population Tubulin-Different-Phenotype (%) (HEK-293T; [3]): 31% and 18%
- Total Cell Count (HEK-293T; [3]): 507 and 446
- Population Apoptotic (%) (HEK-293T; [4]): 56% and 62%
